# Sampled rows, rich in hits. Any-hit rate of the full collection: about 4.3%.
# Dyrk1A ADPGlo: inhibitors of rat Dyrk1A kinase | Q63470 | ADP-Glo luminescence, NFATc1 peptide | inhibition, % at 12.5 µM | actives 0.43% (n = 310,000) | AID 504441; in the data active = inhibition above about 50%;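 note: plate controls were vehicle with enzyme for no effect and no enzyme for full effect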
# CAL PDZ FP-1: blocks peptide binding to human CAL PDZ domain; purified CAL PDZ, TMR-peptide fluorescence polarization, 1 h; inhibition, % at 20 µM; actives 0.02% (n = 330,000); Q9HD26; AID 504414;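 active = highest replicate inhibition of at least 40%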;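 note: plate controls were DMSO neutral control wells for no effect and unlabeled competitor peptide control wells for full effect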
#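 System: tagged CAL PDZ domain. Schedule: 1 h room-temperature incubation prior to read. Signal: fluorescence polarization (mP). Measure: percent inhibition from loss of millipolarization.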
# Rtt109 Vps75: blocks Candida albicans Rtt109/Vps75 acetyltransferase activity. Q5AAJ8. purified Rtt109/Vps75, ThioGlo CoA-SH fluorescence, 4 h. inhibition, % at 34.9 µM. actives 0.16% (n = 330,000);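 active = inhibition of at least 50% in every replicate; inconclusive = best replicate reaches 50% inhibition but some replicates fall short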
# Target sequence (Q5AAJ8 whole entry, looked up): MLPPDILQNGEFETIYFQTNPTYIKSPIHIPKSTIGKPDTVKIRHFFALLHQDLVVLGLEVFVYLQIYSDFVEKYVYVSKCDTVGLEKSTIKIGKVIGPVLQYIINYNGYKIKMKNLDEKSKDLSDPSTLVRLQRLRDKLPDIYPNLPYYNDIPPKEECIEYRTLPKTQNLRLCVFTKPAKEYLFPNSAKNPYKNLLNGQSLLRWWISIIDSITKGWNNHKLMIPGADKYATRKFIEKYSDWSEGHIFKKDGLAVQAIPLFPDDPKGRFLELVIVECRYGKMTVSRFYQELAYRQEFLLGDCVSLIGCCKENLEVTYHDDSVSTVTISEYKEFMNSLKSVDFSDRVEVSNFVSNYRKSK
# CAL PDZ FP-2: inhibitors of human CAL PDZ peptide binding. Q9HD26. purified CAL PDZ, TMR-peptide fluorescence polarization, 1 h. inhibition, % at 24.9 µM. actives 0.92% (n = 300,000). AID 602252;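 active = mean inhibition of at least 30% with at least half of replicates also reaching 30%; inconclusive = no clear call, values can overlap the other calls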;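 note: 0% = DMSO neutral control and 100% = excess unlabeled competitor peptide PRC23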
# ALR inh: inhibitors of human sulfhydryl oxidase ALR; AID 485317; inhibition, % (concentration not given with the values); P55789; purified ALR, DTT oxidation, H2O2 HRP-luminol luminescence; actives 3.8% (n = 290,000);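 active = mean replicate inhibition above about 79%, with every replicate also reaching it, limit read from the data; inconclusive = only one of the two criteria met; inactive = mean below limit and not every replicate reaching it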
# Target sequence (P55789 whole entry, looked up): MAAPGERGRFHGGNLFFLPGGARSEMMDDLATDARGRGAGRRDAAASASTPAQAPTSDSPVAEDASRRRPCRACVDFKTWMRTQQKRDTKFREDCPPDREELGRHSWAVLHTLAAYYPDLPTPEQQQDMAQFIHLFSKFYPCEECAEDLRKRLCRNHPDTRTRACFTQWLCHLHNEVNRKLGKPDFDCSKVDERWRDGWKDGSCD
# * hit, by the source's call; ? = inconclusive; · = no result shown; ! = a repeat was not active.
SMILES,Dyrk1A ADPGlo,CAL PDZ FP-1,Rtt109 Vps75,CAL PDZ FP-2,ALR inh
Cc1nnc(C)n1/N=C/c1ccc2c(c1)OCCO2,-5,·,-12,-6,·
Cc1ccc(-n2c(=O)[nH]c3cc(C(=O)NC4CCN(Cc5ccccc5)CC4)ccc3c2=O)cc1,4,-1,-4,38*,-4
O=C(c1ccc(S(=O)(=O)N2CCCCC2)cc1)N1CCN=C1SCc1cccnc1,3,0,-3,6,·
O=C1OC(Nc2ccc(F)c([N+](=O)[O-])c2)c2ccccc21 (stereo not drawn),9,1,0,-4,·
Cc1ccccc1OCc1nc2ccccc2[nH]1,0,-1,-5,41*,-7
COc1cc(C2OCC3C(c4ccc(OC5OC(CO)C(O)C(O)C5O)c(OC)c4)OCC23)ccc1O (stereo not drawn),3,0,-18,8,95*
Cc1cccc(-n2nc(C)c3c2NC2=C(C(=O)CCC2)C3c2ccccn2)c1 (stereo not drawn),-1,·,1,79*,-12
N#C/C(=N\Nc1ccc(Cl)cc1)C(=N)N1CCCCCC1,-2,0,4,·,·
O=C1CCCCN1CCC(=O)N1CCCC(Nc2ccc(F)c(F)c2)C1 (stereo not drawn),0,-3,-22,-4,21
COC(=O)c1ccc(OC(=O)c2ccccn2)cc1,8,0,-3,-5,96*
CCc1nnc(NS(=O)(=O)c2ccc(NC(=O)/C=C/c3ccc(F)cc3)cc2)s1,25,-5,2,-10,98*
COc1ccc(-c2cc(=O)c3c(O)cc(O)cc3o2)cc1,-1,1,-17,0,1
CCOc1ccc(NC(=O)CC)cc1,·,·,·,·,-6
Nc1cccc(-c2nc3ccccc3[nH]2)c1,7,0,-2,·,-113
CC(C)Cn1c(Cc2ccccc2)n[nH]c1=S,0,-1,1,·,92*
Cc1ccc(NC(=O)c2ccc(S(=O)(=O)N3CCCCCC3)cc2)nc1,4,-4,17,1,1
CC(C)=CC1C(C(=O)Nc2ccc(S(=O)(=O)N3CCOCC3)cc2)C1(C)C (stereo not drawn),·,-3,15,-3,·
COc1ccc(N2CCN(C(=O)CN(C)S(=O)(=O)c3cnc[nH]3)CC2)cc1,6,0,0,-3,87*
CCOC(=O)/C(=N\Nc1ccc(Br)cc1)N1CC(C)OC(C)C1 (stereo not drawn),-1,-1,0,0,100*
COc1cccc(OCC(=O)Nc2ccc(OC)c(OC)c2)c1,6,-3,1,1,-18
COc1cc(C(=O)CCN2CCC(c3ccccc3)C2)cc(OC)c1OC (stereo not drawn),-7,-2,95*,5,98*
CN(CCCNC(=O)C1CCCN(S(=O)(=O)c2cnc[nH]2)C1)c1ccccc1 (stereo not drawn),-8,-3,-7,-6,100*
Clc1nc2c(ccc3ccccc32)[nH]1,·,-1,4,-4,·
COc1ccc(S(=O)(=O)NCC2CCCN(C(=O)c3ccccc3)C2)cc1 (stereo not drawn),7,-3,-23,-4,-10
Cc1ccc(C(=O)Nc2ccc(C(=O)O)cc2)cc1S(=O)(=O)Nc1cccc([N+](=O)[O-])c1,-2,-3,6,-6,4
SMILES,Dyrk1A ADPGlo,CAL PDZ FP-1,Rtt109 Vps75,CAL PDZ FP-2,ALR inh
COc1ccc(NC(=O)C2CCCN(C(=O)NC3CCCCC3)C2)cc1OC (stereo not drawn),-8,-2,·,1,-11
Nc1nc(-c2ccc(Cl)cc2)nn1C(=O)c1ccco1,2,0,1,-1,75
N#CCC(=O)Nc1ccc(C(=O)NNC(=S)NC2CCCCC2)cc1,·,·,·,·,94*
CN(C(=O)COC(=O)c1ccc(Cl)cc1N)C1CCCCC1,-1,0,4,34*,15
Cn1nnnc1SCc1csc(Nc2ccccc2)n1,1,-2,2,-10,90*
O=C(N/N=C/c1cccnc1)NC12CC3CC(CC(C3)C1)C2,·,0,-6,2,-14
COC(=O)CNC(=O)CN1C(=O)NC2(CCCc3ccccc32)C1=O (stereo not drawn),7,0,-12,39*,-4
O=C(NN1CCOCC1)c1cc(-c2ccc(Br)cc2)nc2ccccc12,-3,0,-12,59*,-10
CC(c1n[nH]c(=S)n1-c1ccc(Cl)cc1)N(C)C (stereo not drawn),0,1,-1,-3,41
COc1cc(/C=N/NS(=O)(=O)c2ccc(C)c([N+](=O)[O-])c2)cc([N+](=O)[O-])c1O,-6,0,10,-1,93*
Fc1ccc(CN2C3=NCCN3c3ccccc32)cc1,7,0,0,2,95*
COc1ccc(N2CCN(C(c3cccs3)C(C)NS(C)(=O)=O)CC2)cc1 (stereo not drawn),0,-1,0,-3,99*
Cc1ccc(/C(N)=N/OC(=O)c2cccs2)cc1,-3,-1,18,-3,86*
NS(=O)(=O)c1ccc(NC(=O)COC(=O)CCCN2C(=O)c3cccc4cccc(c34)C2=O)cc1,4,-2,-8,60*,2
Nc1[nH]c2cc([N+](=O)[O-])ccc2c1-c1ccccn1,-1,0,-1,-2,92*
Cc1cc(=O)oc2cc(OCc3ccccc3)ccc12,6,-19,8,49*,-7
Cc1nn2c(-c3cccc(NC(=O)CSc4nc5ccccc5o4)c3)nnc2c2ccccc12,-1,-2,-3,-2,99*
O=C(NNc1c(F)c(F)cc(F)c1F)c1ccc(Cl)nc1,-4,-3,-17,0,96*
COc1ccc(Br)cc1CNC(=O)Nc1cccs1,7,-1,2,-1,0
CCOc1ccc(N(CC(=O)NCc2ccc(C)cc2)S(=O)(=O)c2c(C)[nH]c(=O)[nH]c2=O)cc1,1,-1,4,38*,-3
Cc1sc2nc(CSC(C)C(=O)Nc3ccc(C#N)cc3)[nH]c(=O)c2c1C (stereo not drawn),14,-1,-4,1,98*
COc1ccc(-n2nc(C(=O)NCC(=O)N3CCN(c4ccccc4F)CC3)c3ccccc3c2=O)cc1,6,-1,-5,73*,-1
FC(F)(F)c1cccc(NC(=S)NCCc2ccccn2)c1,0,0,1,·,77*
O=c1ccnc(Nc2ccc3c(c2)OCCO3)[nH]1,-1,-1,5,-2,-16
CC(=O)Nc1ccccc1NS(=O)(=O)c1ccc(Cl)cc1,-2,0,0,4,4

# Screens as filed in PubChem.
